Data set [1] in a line: Inhibition of Wnt3A/beta-catenin signaling in HEK293 cells at 5 uM after 24 hrs by firefly/renilla dual luciferase reporter gene assay relative to vehicle-treated control. It is filed as cell-based. More on the design: scale not given: the % may be the effect or the level left. Conditions: Homo sapiens. In short, it runs like this: (§1)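 HEK293T cells were co-transfected with TOPglow (or FOPglow) plus pCMV Renilla. At 20 h they were reseeded at 18×10^3/well and treated for 24 h with Wnt-3A conditioned medium (from L-Wnt-3A cells) plus analogs (0.01–20 µM; DMSO ≤0.1%). Firefly/Renilla dual-luciferase ratios were expressed as % of DMSO under Wnt-3A. EC50 was taken from sigmoidal concentration–response fits; three independent experiments.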
Background: In a reporter assay the amount or activity of a reporter protein is the signal.

The nature of data set [2]: Inhibition of Wnt3A/beta-catenin signaling in HEK293 cells at 20 uM after 24 hrs by firefly/renilla dual luciferase reporter gene assay relative to vehicle-treated control. The conditions noted are these: Homo sapiens. It is filed as cell-based. More on the design: scale not given: the % may be the effect or the level left. In short, it runs like this:
as §1

A short description of data set [3]: Inhibition of Wnt3A/beta-catenin signaling in HEK293 cells at 10 uM after 24 hrs by firefly/renilla dual luciferase reporter gene assay relative to vehicle-treated control. It is filed as cell-based. More on the design: scale not given: the % may be the effect or the level left. Conditions: Homo sapiens. A digest of the protocol: as §1
The nature of data set [4]: Inhibition of Wnt3A/beta-catenin signaling in HEK293 cells at 1 uM after 24 hrs by firefly/renilla dual luciferase reporter gene assay relative to vehicle-treated control. It is filed as cell-based. On the set-up: scale not given: the % may be the effect or the level left. The conditions noted are these: Homo sapiens. In short, it runs like this:
as §1

Data set [5] can be described thus: Inhibition of Wnt3A/beta-catenin signaling in HEK293 cells after 24 hrs by firefly/renilla dual luciferase reporter gene assay relative to curcumin. It is filed as cell-based. Conditions: Homo sapiens. A digest of the protocol: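 EC50s came from the HEK293T TOPglow/Renilla dual-luciferase assay with Wnt-3A conditioned medium and 24 h compound exposure (0.01–20 µM), using sigmoidal fits; three independent experiments.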

The next data set deals with HEK293T (human). The data set can be described thus: Cytotoxicity against human HEK293T cells at dual luciferase reporter gene assay EC50 after 24 hrs by MTS assay.
Data set [6] can be described thus: Inhibition of Wnt3A/beta-catenin signaling-mediated Tcf4 transcriptional activity in human HEK293T cells at dual luciferase reporter gene assay EC50 after 24 hrs by FOPglow reporter gene assay. On the set-up: scale not given: the % may be the effect or the level left.
The nature of data set [7]: Inhibition of Wnt3A/beta-catenin signaling in HEK293 cells after 24 hrs by firefly/renilla dual luciferase reporter gene assay. The conditions noted are these: Homo sapiens, HEK293, 24 h. It is filed as cell-based. In short, it runs like this:
as §1

Consider 34 compounds from ChEMBL document CHEMBL3102846 (Eur J Med Chem, 2014).

In the case of `O=C(/C=C/c1ccc(F)c(F)c1)c1ccc(F)c(F)c1`, the activity amounted to 112% in data set [1], 59.1% in data set [2], 90.2% in data set [3] and 117% in data set [4].

For orientation: EC50 means the concentration at which the effect is half-maximal. Take `O=C1/C(=C/c2ccccc2)CC/C1=C\c1ccccc1`: the activity in data set [1] stood at 41.5%; in data set [2] it was 18.4%; in data set [3], 25.3%; in data set [4], 82.7%; in data set [6], 82.9%. The compound further had a fold change (FC) in data set [5] of 6.7. The compound also yielded an Activity in the data set on HEK293T (human) of 83.5%. Also, a half-maximal response in data set [7] (EC50) required 3.1 µM.

In the case of `COc1ccc(/C=C/C(=O)/C=C(O)/C=C/c2ccc(OC)c(OC)c2)cc1OC`, the activity in data set [1] amounted to 70%; in data set [3] it was 46.5%; in data set [4], 102%; in data set [6], 118%. In data set [5], this compound registered a fold change (FC) of 2.5. The Activity in the data set on HEK293T (human) came out at 41.6%. This compound came in with an EC50 in data set [7] of 8.3 µM.

For the compound `O=C1/C(=C/c2cccc(F)c2)CCC/C1=C\c1cccc(F)c1`, the activity in data set [1] was found to be 119%; in data set [2], 104%; in data set [3], 105%; in data set [4], 96.1%.

Consider `COc1ccc(/C=C/C(=O)c2ccc(OC)c(OC)c2)cc1OC`, for which the activity in data set [1] was determined as 86.6%; in data set [2] it was 41.6%; in data set [3], 60.3%; in data set [4] it was 95%.

On to `COc1ccc(/C=C/C(=O)c2ccc(OC)c(O)c2)cc1O`, for which the activity is 53.9% in data set [1]; 25.7% in data set [2]; 42% in data set [3]; 95.7% in data set [4]; 131% in data set [6]. The compound also gave a fold change (FC) in data set [5] of 5.3. For the same compound, the Activity in the data set with HEK293T (human) is reported as 87.2%. The compound further yielded an EC50 in data set [7] of 3.9 µM.

For the compound `O=C1/C(=C/c2ccccc2)CCC/C1=C\c1ccccc1` [2,6-DIBENZYLIDENECYCLOHEXANONE], the activity in data set [1] worked out at 49.6%; in data set [2] it was 39%; in data set [3] it was 40.6%; in data set [4] it was 85.8%; in data set [6] it was 90.7%. Moreover, the fold change (FC) in data set [5] was 10.1. In the data set with HEK293T (human), the Activity is 100%. Further, a half-maximal effect in data set [7] (EC50) was put at 2 µM.

Consider `COc1ccc(/C=C2\CCC/C(=C\c3ccc(OC)c(OC)c3)C2=O)cc1OC`, for which the activity in data set [1] stood at 64.3%; in data set [2] it was 40.8%; in data set [3] it was 62.8%; in data set [4], 97.7%; in data set [6], 104%. This compound also came in with a fold change (FC) in data set [5] of 1.3. Further, the Activity with HEK293T (human) is 62.1%. Also, the concentration giving a half-maximal response (EC50) in data set [7] is 15.9 µM.

`COc1cc(/C=C2\CC/C(=C\c3ccc(O)c(OC)c3)C2=O)ccc1O`: the activity was 54.1% in data set [1]; 13.3% in data set [2]; 37.5% in data set [3]; 91.6% in data set [4]; 90.8% in data set [6]. This compound also registered a fold change (FC) in data set [5] of 3.5. The compound also returned an EC50 in data set [7] of 5.9 µM.

Regarding `O=C1/C(=C/c2ccc(F)c(F)c2)CCC/C1=C\c1ccc(F)c(F)c1`, the activity in data set [1] came to 126%; in data set [2], 114%; in data set [3], 118%; in data set [4], 94.5%.

For the compound `O=C(/C=C(O)/C=C/c1ccc(F)c(F)c1)/C=C/c1ccc(F)c(F)c1`, the activity stood at 92.2% in data set [1], 93.1% in data set [2], 89.2% in data set [3] and 83.3% in data set [4].

For the compound `COc1cccc(/C=C2\CCC/C(=C\c3cccc(OC)c3)C2=O)c1`, the activity in data set [1] was determined as 60.7%; in data set [2], 81.5%; in data set [3] it was 72.7%; in data set [4], 93.3%.

`COc1ccc(/C=C/C(=O)/C=C/c2ccc(OC)c(OC)c2)cc1OC`: the activity in data set [1] turned out to be 108%; in data set [2], 103%; in data set [3], 109%; in data set [4], 107%.

Consider `O=C1/C(=C/c2ccc(F)cc2)CCC/C1=C\c1ccc(F)cc1`, for which the activity in data set [1] came out at 65.2%; in data set [2], 60.2%; in data set [3] it was 61.6%; in data set [4] it was 70.3%.

For the compound `O=C(/C=C/c1ccc(F)c(F)c1)/C=C/c1ccc(F)c(F)c1`, the activity was determined as 100% in data set [1], 111% in data set [2], 110% in data set [3] and 103% in data set [4].

Take `COc1cc(/C=C/C(=O)c2ccc(O)c(OC)c2)ccc1O`: the activity in data set [1] worked out at 115%; in data set [2], 69.6%; in data set [3], 86.9%; in data set [4] it was 112%.

For the compound `COc1cccc(/C=C2\CC/C(=C\c3cccc(OC)c3)C2=O)c1`, the activity worked out at 72.7% in data set [1], 61.3% in data set [2], 72% in data set [3] and 92.3% in data set [4].

Turning to `COc1cc(/C=C2\CCC/C(=C\c3ccc(O)c(OC)c3)C2=O)ccc1O` [CYCLOVALONE], the activity is 28.9% in data set [1], 21.3% in data set [3], 86.1% in data set [4] and 87.6% in data set [6]. Further, the fold change (FC) in data set [5] was found to be 7.9. In data set [7], this compound came in with a 50% effective concentration (EC50) of 2.6 µM.

On to `O=C1/C(=C/c2ccc(F)c(F)c2)CC/C1=C\c1ccc(F)c(F)c1`, for which the activity in data set [1] was determined as 73.1%; in data set [2], 59.5%; in data set [3], 60.2%; in data set [4] it was 71%.

Regarding `O=C1/C(=C/c2ccccc2F)CC/C1=C\c1ccccc1F`, the activity in data set [1] stood at 75.7%; in data set [2] it was 72.8%; in data set [3], 85.3%; in data set [4] it was 80%.

With `COc1cccc(/C=C/C(=O)/C=C(O)/C=C/c2cccc(OC)c2)c1`, the activity in data set [1] came to 107%; in data set [2] it was 101%; in data set [3], 108%; in data set [4], 97.7%.

In the case of `COc1cccc(/C=C/C(=O)c2cccc(OC)c2)c1`, the activity in data set [1] stood at 108%; in data set [2], 72.9%; in data set [3], 111%; in data set [4] it was 107%.

For the compound `COc1ccc(/C=C/C(=O)/C=C(O)/C=C/c2ccc(OC)c(O)c2)cc1O`, the activity in data set [1] came out at 110%; in data set [2], 113%; in data set [3], 105%; in data set [4], 99.7%.

As for `O=C(/C=C/c1ccccc1)/C=C/c1ccccc1`, the activity in data set [1] amounted to 82.7%; in data set [2], 77.9%; in data set [3] it was 79.7%; in data set [4], 93%.

As to `COc1cc(/C=C/C(=O)/C=C/c2ccc(O)c(OC)c2)ccc1O`, the activity came out at 111% in data set [1], 90.4% in data set [2], 110% in data set [3] and 118% in data set [4].

For `O=C(/C=C/c1ccc(O)cc1)c1ccc(O)cc1`, the activity in data set [1] was determined as 89.6%; in data set [2], 68.3%; in data set [3] it was 70.9%; in data set [4] it was 92.7%.

With `O=C1/C(=C/c2ccccc2F)CCC/C1=C\c1ccccc1F`, the activity in data set [1] was determined as 21.9%; in data set [2], 20.9%; in data set [3], 14.5%; in data set [4], 57.7%; in data set [6], 93%. In data set [5], this compound gave a fold change (FC) of 22.8. This compound also yielded an Activity in the data set with HEK293T (human) of 87%. Further, the EC50 in data set [7] came out at 0.9 µM.

Consider `COc1cccc(/C=C/C(=O)/C=C/c2cccc(OC)c2)c1`, for which the activity in data set [1] amounted to 114%; in data set [2] it was 103%; in data set [3] it was 103%; in data set [4], 100%.

Regarding `O=C1/C(=C/c2ccc(F)cc2)CC/C1=C\c1ccc(F)cc1`, the activity in data set [1] was determined as 112%; in data set [2], 108%; in data set [3], 105%; in data set [4], 120%.

As for `O=C(/C=C/c1ccc(O)cc1)CC(=O)/C=C/c1ccc(O)cc1`, the activity came to 77.7% in data set [1], 69.1% in data set [2], 72.5% in data set [3] and 100% in data set [4].

Consider `O=C(/C=C(O)/C=C/c1ccccc1)/C=C/c1ccccc1`, for which the activity turned out to be 104% in data set [1], 97.2% in data set [2], 107% in data set [3] and 109% in data set [4].

On to `O=C1/C(=C/c2cccc(F)c2)CC/C1=C\c1cccc(F)c1`, for which the activity in data set [1] was found to be 119%; in data set [2], 103%; in data set [3] it was 109%; in data set [4], 124%.

Take `COc1ccc(/C=C2\CC/C(=C\c3ccc(OC)c(OC)c3)C2=O)cc1OC`: the activity in data set [1] turned out to be 65.9%; in data set [2], 39.2%; in data set [3], 55.5%; in data set [4] it was 88.9%; in data set [6] it was 85.2%. For the same compound, the fold change (FC) in data set [5] amounted to 1.2. Further, in data set [7], it took 17.1 µM to reach a half-maximal effect (EC50).

As for `O=C(/C=C/c1ccccc1)c1ccccc1` [CHALCONE], the activity in data set [1] stood at 90.6%; in data set [2], 18.9%; in data set [3], 69%; in data set [4], 102%; in data set [6] it was 112%. The compound further registered a fold change (FC) in data set [5] of 1.9. In data set [7], this compound returned an EC50 of 11 µM.
